Data published in ChEMBL document CHEMBL3108662, “Controlled oxygen release from pyridone endoperoxides promotes cell survival under anoxic conditions” (J Med Chem, 2013).
Calls of active or inactive are those of the source. The rule behind the calls is not given here.

Assays:
[1] = Induction of oxygen release in H2O/D2O relative to DMSO-treated control; type: physicochemical
[2] = Half life in H2O/D2O at 37 degC by 1H-NMR spectroscopic analysis; type: ADME
[3] = Induction of oxygen release in H2O/D2O; type: physicochemical
[4] = Drug degradation in H2O/D2O assessed as byproduct formation at 37 degC by 1H-NMR spectroscopic analysis; type: physicochemical
[5] = Cytotoxicity against rat primary smooth muscle cells assessed as growth inhibition under anoxic condition up to 100 ug/mL measured over 4 days by WST-1 assay; type: cell-based; conditions: 96 h
Procedure, shortened: (§1)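 Primary smooth muscle cells freshly isolated from rat bladder, seeded at 4000 cells/cm² in DMEM/10% FBS/1% Pen/Strep. Additive dissolved in 1:50 H₂O/DMSO and added at 10–200 µg/mL, with or without vitamin C (100 or 200 µg/mL). Normoxic at 37°C, 5% CO₂, or anoxic in sealed N₂-degassed medium, up to 4 days. WST-1 read on days 1–4 (3 h, A450). Triplicates, normalized to untreated = 100%.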

Rattus norvegicus [6] = species on record: Rattus norvegicus; experiment: Growth promoting activity in rat primary smooth muscle cells under anoxic condition at 50 ug/mL measured over 4 days by WST-1 assay in presence of 100 ug/mL vitamin C; type: functional; procedure, shortened: as §1
Rattus norvegicus [7] = species on record: Rattus norvegicus; experiment: Growth promoting activity in rat primary smooth muscle cells under normoxic condition at 10 to 50 ug/mL measured over 4 days by WST-1 assay; type: functional; procedure, shortened: as §1
3T3 [8] = experiment: Growth promoting activity in […] cells under anoxic condition at 29 uM measured on day 1 by WST-1 assay in presence of 100 ug/mL vitamin C; type: functional, cell-based
Procedure, shortened: (§2)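 3T3 fibroblasts plated at 4000 cells/cm² in DMEM/F-12 with 10% FBS and 1% Pen/Strep. Compound in 1:50 H2O/DMSO was added at 10, 50, 100 or 200 µg/mL, alone or with vitamin C in water (100 or 500 µg/mL). Run normoxic (37°C, 5% CO2) or anoxic (N2-degassed medium, sealed bags under N2, no medium change, up to 4 days). WST-1 read at 450 nm after 3 h on days 1-4. Growth normalized to untreated control as 100%. Triplicates.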

[9] = Induction of singlet oxygen release in water at 0.1 mM measured every 10 mins by SOSG assay in presence of 0.37 mM vitamin C; type: physicochemical; conditions: buffer, 100 µM
Procedure, shortened: (§3)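 Singlet oxygen sensor green was dissolved in MeOH. Compound was dissolved in MeOH, then diluted in water, with or without vitamin C dissolved in water. Fluorescence (ex/em 488/525 nm) recorded every 10 min at 37 °C. Blanks of SOSG or SOSG/vitamin C were subtracted. Triplicates.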

[10] = Induction of singlet oxygen release in water at 0.1 mM measured every 10 mins by SOSG assay; type: physicochemical; conditions: buffer, 100 µM; procedure, shortened: as §3
[11] = Cytotoxicity against rat primary smooth muscle cells assessed as growth inhibition under anoxic condition at 50 ug/mL measured over 4 days by WST-1 assay in presence of 200 ug/mL vitamin C; type: cell-based; conditions: 96 h
Procedure, shortened: (§4)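 Primary smooth muscle cells freshly isolated from rat bladder, plated at 4000 cells/cm² in DMEM/F-12, 10% FBS, 1% Pen/Strep. Compound was added from 1:50 H2O/DMSO at 10–200 µg/mL, with or without vitamin C in water at 100 or 200 µg/mL. Normoxic (37°C, 5% CO2) or anoxic runs: N2-degassed medium, plates sealed under N2 for up to 4 days without medium change. WST-1 absorbance at 450 nm after 3 h, days 1-4. Normalized to untreated control as 100%. Triplicates.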

[12] = Cytotoxicity against rat primary smooth muscle cells assessed as growth inhibition under anoxic condition at 50 ug/mL measured over 4 days by WST-1 assay; type: cell-based; conditions: 96 h; procedure, shortened: as §4
Rattus norvegicus [13] = species on record: Rattus norvegicus; experiment: Growth promoting activity in rat primary smooth muscle cells under normoxic condition at 29 uM measured over 4 days by WST-1 assay in presence of 100 ug/mL vitamin C; type: functional; procedure, shortened: as §4
Rattus norvegicus [14] = species on record: Rattus norvegicus; experiment: Growth promoting activity in rat primary smooth muscle cells under anoxic condition at 29 uM measured over 4 days by WST-1 assay in presence of 100 ug/mL vitamin C; type: functional; procedure, shortened: as §4
Rattus norvegicus [15] = species on record: Rattus norvegicus; experiment: Growth promoting activity in rat primary smooth muscle cells under normoxic condition at 50 ug/mL measured over 4 days by WST-1 assay in presence of 100 to 200 ug/mL vitamin C; type: functional; procedure, shortened: as §4
[16] = Cytotoxicity against rat primary smooth muscle cells assessed as growth inhibition under normoxic condition at 50 ug/mL measured over 4 days by WST-1 assay; type: cell-based; conditions: 96 h; procedure, shortened: as §4
3T3 [17] = experiment: Cytotoxicity against […] cells assessed as growth inhibition under anoxic condition at 29 uM measured on day 1 by WST-1 assay in presence of 100 ug/mL vitamin C; type: cell-based; conditions: 3t3, 29 µM; procedure, shortened: as §2
3T3 [18] = experiment: Cytotoxicity against […] cells under normoxic condition at 29 uM measured over 4 days by WST-1 assay in presence of 100 ug/mL vitamin C; type: cell-based; conditions: 3t3, 96 h; procedure, shortened: as §2
3T3 [19] = experiment: Cytotoxicity against […] cells under anoxic condition at 29 uM measured over 4 days by WST-1 assay in presence of 100 ug/mL vitamin C; type: cell-based; conditions: 3t3, 96 h; procedure, shortened: as §2
3T3 [20] = experiment: Cytotoxicity against […] cells assessed as growth inhibition under anoxic condition at 50 ug/ml measured over 4 days by WST-1 assay in presence of vitamin C; type: cell-based; conditions: 3t3, 96 h; procedure, shortened: as §2
3T3 [21] = experiment: Cytotoxicity against […] cells assessed as growth inhibition under normoxic condition at 50 ug/ml measured over 4 days by WST-1 assay in presence of vitamin C; type: cell-based; conditions: 3t3, 96 h; procedure, shortened: as §2
3T3 [22] = experiment: Cytotoxicity against […] cells assessed as growth inhibition under anoxic condition at 200 ug/ml measured over 4 days by WST-1 assay in presence of vitamin C relative to control; type: functional, cell-based; procedure, shortened: as §2
3T3 [23] = experiment: Cytotoxicity against […] cells assessed as growth inhibition under normoxic condition at 200 ug/ml measured over 4 days by WST-1 assay in presence of vitamin C relative to control; type: cell-based; conditions: 3t3, 96 h; procedure, shortened: as §2
3T3 [24] = experiment: Growth promoting activity in rat 3T3 cells under normoxic condition at 100 to 200 ug/mL measured on day 1 by WST-1 assay in presence of 500 ug/mL vitamin C; type: functional, cell-based; procedure, shortened: as §2
3T3 [25] = experiment: Cytotoxicity against […] cells assessed as growth inhibition under normoxic condition at 100 ug/ml measured on day 4 by WST-1 assay in presence of vitamin C relative to control; type: cell-based; procedure, shortened: as §2
3T3 [26] = experiment: Cytotoxicity against […] cells assessed as growth inhibition under anoxic condition at 29 to 580 uM measured over 4 days by WST-1 assay in presence of 100 ug/mL vitamin C; type: cell-based; conditions: 3t3, 96 h; procedure, shortened: as §2
3T3 [27] = experiment: Cytotoxicity against […] cells assessed as growth inhibition under anoxic condition at 29 uM measured over 4 days by WST-1 assay; type: cell-based; conditions: 3t3, 96 h; procedure, shortened: as §2
3T3 [28] = experiment: Cytotoxicity against […] cells assessed as growth inhibition under normoxic condition at 29 to 580 uM measured over 4 days by WST-1 assay in presence of 100 ug/mL vitamin C; type: cell-based; conditions: 3t3, 96 h; procedure, shortened: as §2
3T3 [29] = experiment: Cytotoxicity against […] cells assessed as growth inhibition under normoxic condition measured over 4 days by WST-1 assay; type: cell-based; conditions: 3t3, 96 h; procedure, shortened: as §2
[30] = Cytotoxicity against rat primary smooth muscle cells assessed as growth inhibition under normoxic condition measured over 4 days by WST-1 assay; type: cell-based; conditions: 96 h; procedure, shortened: as §4
3T3 [31] = experiment: Cytotoxicity against […] cells assessed as growth inhibition under anoxic condition at 100 ug/ml measured on day 4 by WST-1 assay in presence of vitamin C relative to control; type: cell-based; procedure, shortened: as §2
Rattus norvegicus [32] = species on record: Rattus norvegicus; experiment: Growth promoting activity in rat primary smooth muscle cells under normoxic condition at 100 to 200 ug/mL measured over 4 days by WST-1 assay; type: functional; procedure, shortened: as §1
[33] = Cytotoxicity against rat primary smooth muscle cells assessed as growth inhibition under normoxic condition at 100 to 200 ug/mL measured over 4 days by WST-1 assay; type: cell-based; conditions: 96 h; procedure, shortened: as §1
3T3 [34] = experiment: Growth promoting activity in […] cells assessed as change in cell growth under anoxic condition at 100 ug/ml measured over 4 days by WST-1 assay; type: functional, cell-based
Procedure, shortened: (§5)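 3T3 fibroblasts seeded at 4000 cells/cm² in DMEM/10% FBS/1% Pen/Strep. Additive from 1:50 H₂O/DMSO at 10–200 µg/mL, with or without vitamin C (100 or 500 µg/mL). Normoxic at 37°C, 5% CO₂, or anoxic with N₂-degassed medium and N₂ glove-bag handling in sealed bags, no medium change, up to 4 days. Daily WST-1 (1:10, 3 h, A450). Triplicates, normalized to untreated control = 100%.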

3T3 [35] = experiment: Growth promoting activity in […] cells under anoxic condition at 500 ug/mL measured on day 1 by WST-1 assay; type: functional, cell-based; procedure, shortened: as §5
3T3 [36] = experiment: Cytotoxicity against […] cells assessed as growth inhibition under normoxic condition at 500 ug/mL after 2 days by WST-1 assay; type: cell-based; conditions: 3t3, 48 h; procedure, shortened: as §5

SMILES: COCCOCCOCCOC(=O)CN1C(=O)C2(C)C=C(C)C1OO2 (configuration not stated)
- Activity [1]: 47%
- half-life [2]: 13 h

SMILES: COCCOCCOCCOC(=O)CN1C(=O)C2C=CC1(C)OO2 (configuration not stated)
- Activity [3]: 50%
- Drug degradation [4]: > 50%
- half-life [2]: 4 h

SMILES: COCCOCCOCCOC(=O)CN1C(=O)C2(C)C=C(C)C1(C)OO2 (configuration not stated)
- Activity [3]: 10%
- Drug degradation [4]: > 50%
- half-life [2]: 15 h

SMILES: COCCOCCOCCOC(=O)Cn1cccc(C)c1=O
- Activity [5]: Non-toxic
- Activity (Rattus norvegicus [6]): inactive
- Activity (Rattus norvegicus [7]): inactive

SMILES: COCCOCCOCCOC(=O)CN1C(=O)C2C=CC1OO2 (configuration not stated)
- Activity [1]: 18%
- half-life [2]: 0.5 h

SMILES: COCCOCCOCCOC(=O)CN1C(=O)C2(C)C=CC1OO2 (configuration not stated)
- Activity (3T3 [8]): Active
- Activity [9]: Not Active
- Activity [10]: Active
- Activity [11]: Toxic
- Activity [12]: Toxic
- Activity (Rattus norvegicus [13]): Active
- Activity (Rattus norvegicus [14]): Active
- Activity (Rattus norvegicus [15]): Active
- Activity [16]: Toxic
- Activity (3T3 [17]): Non-toxic
- Activity (3T3 [18]): Toxic
- Activity (3T3 [19]): Toxic
- Activity (3T3 [20]): Toxic
- Activity (3T3 [21]): Toxic
- Activity (3T3 [22]): inactive
- Activity (3T3 [23]): Non-toxic
- Activity (3T3 [24]): Active
- fold change (FC) (3T3 [25]): 10
- Activity (3T3 [26]): Non-toxic
- Activity (3T3 [27]): Non-toxic
- Activity (3T3 [28]): Non-toxic
- growth inhibition (GI) (3T3 [29]): Dose-dependent effect
- growth inhibition (GI) [30]: Dose-dependent effect
- Drug degradation [4]: 20%
- Activity [1]: 78%
- fold change (FC) (3T3 [31]): 2

SMILES: COCCOCCOCCOC(=O)CN1C(=O)C2(C)C=CC1(C)OO2 (configuration not stated)
- Activity [3]: 50%
- Drug degradation [4]: > 50%
- half-life [2]: 4 h

SMILES: O=C1O[C@H]([C@@H](O)CO)C(O)=C1O [ASCORBIC ACID]
- Activity (Rattus norvegicus [32]): inactive
- Activity [33]: Non-toxic
- Activity (3T3 [34]): inactive
- Activity (3T3 [35]): Active
- Activity (3T3 [36]): Toxic
